Among the data in ChEMBL document CHEMBL1165943, “Design and synthesis of new anticancer pyrimidines with multiple-kinase inhibitory effect” (Bioorg Med Chem, 2010) are growth values, retold here.

Common to all, as to format: functional
One experiment relates to RXF 393. As to the kind of experiment: Cytotoxicity against human RXF393 cells assessed as cell growth at 10 uM. Particulars: Homo sapiens, RXF 393; read-out: Activity. An outline of the steps:
(§1)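 Single-dose screen at 10 μM across the 60-cell-line panel. Cells grown in RPMI 1640 with 5% FBS and 2 mM L-glutamine, seeded at 5,000–40,000 cells/well according to doubling time, and treated 24 h later. Exposure lasted 48 h at 37 °C, 5% CO₂. Adherent cells were fixed with cold TCA, suspension cells were fixed settled, and both were stained with SRB and read at 515 nm. Growth % was recorded, with inhibition % = 100 − growth %.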

The next experiment concerns SK-MEL-28. Put plainly: Cytotoxicity against human SK-MEL-28 cells assessed as cell growth at 10 uM. The note with it: Homo sapiens, SK-MEL-28; read-out: Activity. The procedure, abridged:
as §1

Another experiment has as its system SF-268. Put plainly: Cytotoxicity against human SF268 cells assessed as cell growth at 10 uM. Particulars: Homo sapiens, SF-268; read-out: Activity. The procedure, abridged: as §1
In the next experiment the test system is BT-549. As to the kind of experiment: Cytotoxicity against human BT549 cells assessed as cell growth at 10 uM. Particulars: Homo sapiens, BT-549; read-out: Activity. An outline of the steps:
(§2)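 Single-concentration screen at 10 μM across the 60-cell-line panel (nine tissue types); growth percentage recorded per cell line, with inhibition taken as 100 minus growth percentage.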

The next experiment deals with OVCAR-4. As to the kind of experiment: Cytotoxicity against human OVCAR4 cells assessed as cell growth at 10 uM. The note with it: Homo sapiens, OVCAR-4; read-out: Activity. The procedure, abridged: as §1
Another experiment has as its system MDA-MB-231. Put plainly: Cytotoxicity against human MDA-MB-231 cells assessed as cell growth at 10 uM. The note with it: Homo sapiens, MDA-MB-231; read-out: Activity. The procedure, abridged: as §1
The next experiment concerns SN12C. As to the kind of experiment: Cytotoxicity against human SN12C cells assessed as cell growth at 10 uM. The note with it: Homo sapiens, SN12C; read-out: Activity. The procedure, abridged:
as §1

A further experiment relates to OVCAR-8. Put plainly: Cytotoxicity against human OVCAR8 cells assessed as cell growth at 10 uM. Particulars: Homo sapiens, OVCAR-8; read-out: Activity. The procedure, abridged:
as §1

Another experiment deals with HCT-15. Put plainly: Cytotoxicity against human HCT15 cells assessed as cell growth at 10 uM. Particulars: Homo sapiens, HCT-15; read-out: Activity. An outline of the steps: as §2
Experiment [1] is described as follows: Cytotoxicity against human Hs 578T cells assessed as cell growth at 10 uM. Particulars: read-out: Activity. An outline of the steps:
as §2

The test system of a further experiment is KM12. Put plainly: Cytotoxicity against human KM12 cells assessed as cell growth at 10 uM. The note with it: Homo sapiens, KM12; read-out: Activity. An outline of the steps:
as §1

In a further experiment the test system is HCC 2998. As to the kind of experiment: Cytotoxicity against human HCC2998 cells assessed as cell growth at 10 uM. The note with it: Homo sapiens, HCC 2998; read-out: Activity. An outline of the steps: as §2
Experiment [2] can be described thus: Cytotoxicity against human […] cells assessed as cell growth at 10 uM. The note with it: Homo sapiens, RPMI8266; read-out: Activity. The procedure, abridged: as §1
The next experiment has as its system HOP-92. Put plainly: Cytotoxicity against human HOP92 cells assessed as cell growth at 10 uM. Particulars: Homo sapiens, HOP-92; read-out: Activity. An outline of the steps: as §2
The test system of a further experiment is SNB-19. Put plainly: Cytotoxicity against human SNB19 cells assessed as cell growth at 10 uM. Particulars: read-out: Activity. The procedure, abridged:
as §1

A further experiment concerns LOX IMVI. As to the kind of experiment: Cytotoxicity against human LOXIMVI cells assessed as cell growth at 10 uM. Particulars: Homo sapiens, LOX IMVI; read-out: Activity. The procedure, abridged: as §1
The test system of another experiment is MDA-MB-435. Put plainly: Cytotoxicity against human MDA-MB-435 cells assessed as cell growth at 10 uM. Particulars: read-out: Activity. The procedure, abridged:
as §1

The next experiment concerns Malme-3M. As to the kind of experiment: Cytotoxicity against human MALME-3M cells assessed as cell growth at 10 uM. Particulars: Homo sapiens, Malme-3M; read-out: Activity. An outline of the steps:
as §1

The next experiment relates to CCRF-CEM. As to the kind of experiment: Cytotoxicity against human CCRF-CEM cells assessed as cell growth at 10 uM. The note with it: Homo sapiens, CCRF-CEM; read-out: Activity. An outline of the steps: as §2
The subject of the next experiment is A549. Put plainly: Cytotoxicity against human A549 cells assessed as cell growth at 10 uM. The note with it: Homo sapiens, A549; read-out: Activity. The procedure, abridged: as §2
The test system of the next experiment is NCI-H322M. As to the kind of experiment: Cytotoxicity against human NCI-H322M cells assessed as cell growth at 10 uM. The note with it: Homo sapiens, NCI-H322M; read-out: Activity. An outline of the steps: as §1
A further experiment concerns MOLT-4. As to the kind of experiment: Cytotoxicity against human MOLT4 cells assessed as cell growth at 10 uM. Particulars: Homo sapiens, MOLT-4; read-out: Activity. An outline of the steps:
as §1

The subject of a further experiment is UACC-62. As to the kind of experiment: Cytotoxicity against human UACC62 cells assessed as cell growth at 10 uM. The note with it: Homo sapiens, UACC-62; read-out: Activity. An outline of the steps: as §1
Another experiment has as its system MCF7. Put plainly: Cytotoxicity against human MCF7 cells assessed as cell growth at 10 uM. Particulars: Homo sapiens, MCF7; read-out: Activity. The procedure, abridged:
as §1

Take `CC(=O)c1ccc(-c2ccc(-c3ccnc(Nc4cc(C(F)(F)F)cc(C(F)(F)F)c4)n3)cn2)cc1`: the growth at 10 µM is 113% in the experiment on RXF 393; 95.8% in the experiment with SK-MEL-28; 106% in the experiment with SF-268; 99.8% in the experiment on BT-549; 94.6% in the experiment on OVCAR-4; 98.2% with MDA-MB-231. Besides, the growth at 10 µM in the experiment on SN12C was found to be 93.6%; with OVCAR-8, 96.7%; in the experiment on HCT-15, 110%; in experiment [1] it was 110%; with KM12, 114%; in the experiment with HCC 2998, 104%. The growth at 10 µM was 97.8% in experiment [2]; 103% in the experiment with HOP-92; 110% in the experiment on SNB-19; 97.8% in the experiment with LOX IMVI; 115% in the experiment with MDA-MB-435; 124% in the experiment on Malme-3M. For the same molecule, the growth at 10 µM worked out at 99.4% with CCRF-CEM; 104% in the experiment on A549; 103% with NCI-H322M; 91% in the experiment on MOLT-4; 104% with UACC-62; 90.8% with MCF7.

`FC(F)(F)c1cc(Nc2nccc(-c3ccc(-c4ccccc4)nc3)n2)cc(C(F)(F)F)c1`: the growth at 10 µM was found to be 143% in the experiment with RXF 393; 109% in the experiment on SK-MEL-28; 105% in the experiment with SF-268; 106% in the experiment on BT-549; 95% in the experiment with OVCAR-4; 87.3% in the experiment on MDA-MB-231. In addition, the growth at 10 µM in the experiment with SN12C was 86.1%; with OVCAR-8, 94.1%; in the experiment on HCT-15, 99.9%; in experiment [1], 94.8%; in the experiment with KM12, 105%; with HCC 2998, 124%. The growth at 10 µM in experiment [2] was 96.2%; with HOP-92, 89.7%; in the experiment on SNB-19, 109%; with LOX IMVI, 98.8%; with MDA-MB-435, 109%; in the experiment on Malme-3M, 123%. Besides, the growth at 10 µM with CCRF-CEM turned out to be 89.7%; in the experiment on A549, 97.3%; with NCI-H322M it was 99.7%; in the experiment on MOLT-4, 93.4%; with UACC-62, 85.3%; in the experiment with MCF7, 83.2%.
